Experimental data taken from ChEMBL document CHEMBL1938233, “2-Oxo-N-aryl-1,2,3,4-tetrahydroquinoline-6-sulfonamides as activators of the tumor cell specific M2 isoform of pyruvate kinase” (Bioorg Med Chem Lett, 2011).
Calls of active or inactive are those of the source. No cut-off for these calls is given here.

Legend:
Pyruvate kinase PKM [1] = target: T1, Pyruvate kinase PKM (Homo sapiens, UniProt P14618); test: Activation of human PKM2 assessed as ATP product formation at 57 uM after 1 hr by luminescent pyruvate-kinase luciferase coupled assay
In short: (§1)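 Luminescent pyruvate kinase–luciferase coupled assay. AC50 is the mean of three separate experiments. Maximum response is % activation at 57 μM compound, normalized as described in the supporting information.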
Target sequence in this assay (P14618 2-531 limits assumed): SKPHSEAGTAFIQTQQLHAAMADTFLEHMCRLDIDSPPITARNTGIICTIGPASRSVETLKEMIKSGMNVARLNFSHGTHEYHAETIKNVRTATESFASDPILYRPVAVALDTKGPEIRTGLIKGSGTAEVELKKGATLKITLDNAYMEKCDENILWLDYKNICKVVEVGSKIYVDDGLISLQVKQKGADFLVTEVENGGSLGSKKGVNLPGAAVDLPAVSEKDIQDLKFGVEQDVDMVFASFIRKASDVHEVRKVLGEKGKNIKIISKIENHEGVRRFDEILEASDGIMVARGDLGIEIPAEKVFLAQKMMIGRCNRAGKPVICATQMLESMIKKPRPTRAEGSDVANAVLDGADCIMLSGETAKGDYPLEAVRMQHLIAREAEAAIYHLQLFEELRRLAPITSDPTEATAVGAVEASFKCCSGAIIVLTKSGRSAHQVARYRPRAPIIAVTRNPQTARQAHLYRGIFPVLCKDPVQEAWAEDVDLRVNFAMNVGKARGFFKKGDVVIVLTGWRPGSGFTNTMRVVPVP

Pyruvate kinase PKM [2] = target: T1, Pyruvate kinase PKM; test: Activation of human PKM2 assessed as ATP product formation at 57 µM after 1 hr by luminescent pyruvate kinase-luciferase coupled assay
Target sequence in this assay (P14618 2-531 limits assumed): as above

Liver = test: Half life in mouse liver microsomes at 2 uM after 2 mins by LC/MS/MS analysis; assay type: ADME, Microsome
Liver microsomes = test: Half life in human liver microsomes at 2 uM after 2 mins by LC/MS/MS analysis; assay type: ADME, Microsome
[3] = Aqueous kinetic solubility of the compound in PBS buffer; assay type: physicochemical
Pyruvate kinase PKM [4] = target: T1, Pyruvate kinase PKM; test: Activation of human PKM2 assessed as ATP product formation after 1 hr by luminescent pyruvate kinase-luciferase coupled assay; in short: as §1
[5] = Apparent permeability from apical to basolateral side of human Caco2 cells at pH 7.4 after 2 hrs by LC/MS/MS analysis; assay type: ADME, cell-based; conditions: Caco-2, pH 7.4
[6] = target: Pyruvate kinase PKLR (Homo sapiens) (UniProt P30613); test: Activation of PKLR assessed as ATP product formation at 57.5 uM after 1 hr by luminescent pyruvate kinase-luciferase coupled assay
Pyruvate kinase PKLR (Homo sapiens), sequence (P30613 whole entry, looked up): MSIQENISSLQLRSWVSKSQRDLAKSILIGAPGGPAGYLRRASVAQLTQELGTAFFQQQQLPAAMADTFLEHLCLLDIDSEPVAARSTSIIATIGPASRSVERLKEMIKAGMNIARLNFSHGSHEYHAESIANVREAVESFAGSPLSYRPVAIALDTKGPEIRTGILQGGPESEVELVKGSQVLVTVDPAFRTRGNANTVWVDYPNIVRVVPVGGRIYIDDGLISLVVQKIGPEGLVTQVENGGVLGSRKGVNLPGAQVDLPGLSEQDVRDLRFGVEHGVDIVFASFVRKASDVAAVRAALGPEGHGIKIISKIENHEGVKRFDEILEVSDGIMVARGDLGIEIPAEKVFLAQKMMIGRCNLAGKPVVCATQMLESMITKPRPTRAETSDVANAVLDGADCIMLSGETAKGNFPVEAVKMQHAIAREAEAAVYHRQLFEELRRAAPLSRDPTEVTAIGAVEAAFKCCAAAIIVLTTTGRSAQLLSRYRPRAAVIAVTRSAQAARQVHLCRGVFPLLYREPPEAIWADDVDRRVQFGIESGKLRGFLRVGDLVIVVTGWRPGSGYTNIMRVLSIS

Caco-2 = test: Efflux ratio of permeability from basolateral to apical side over apical to basolateral side in human Caco2 cells at pH 7.4 after 2 hrs by LC/MS/MS analysis; conditions: caco-2, pH 7.4, 2 h
[7] = Apparent permeability from basolateral to apical side of human Caco2 cells at pH 7.4 after 2 hrs by LC/MS/MS analysis; assay type: ADME, cell-based; conditions: Caco-2, pH 7.4
Pyruvate kinase PKM [8] = target: T1, Pyruvate kinase PKM; test: Activation of human PKM2 assessed as effect on Km of ADP at 10 uM by after 6 mins by fluorescent pyruvate kinase-lactate dehydrogenase coupled assay
In short: (§2)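 PK–LDH coupled kinetic assay run at about 22 °C with 10 nM PKM2, 200 mM KCl and 15 mM MgCl2. Either ADP or PEP was held at 4.0 mM while the other substrate was varied. Initial velocity (pmol/min) was measured with and without compound at 10 μM.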
Target sequence in this assay (P14618 2-531 limits assumed): as the sequence (P14618 2-531 limits assumed) above

Pyruvate kinase PKM [9] = target: T1, Pyruvate kinase PKM; test: Activation of human PKM2 assessed as reduction in Km for PEP at 10 uM by after 6 mins by fluorescent pyruvate kinase-lactate dehydrogenase coupled assay; in short: as §2
Target sequence in this assay (P14618 2-531 limits assumed): as above

Structure (SMILES)	Emax (Pyruvate kinase PKM [1])	Emax (Pyruvate kinase PKM [2])	also measured
Cc1ccc(NS(=O)(=O)c2cc3c(cc2F)NC(=O)CC3)cc1C	–	101%	t1/2 (Liver): 34.3 min; t1/2 (Liver microsomes): 16.5 min
Cc1ccc(NS(=O)(=O)c2cc3c(cc2NC(C)CO)NC(=O)CC3)cc1C (racemic)	–	124%	Kinetic_solubility [3]: > 120 µM; EC50 (Pyruvate kinase PKM [4]): 230 nM
Cc1ccc(NS(=O)(=O)c2cc3c(cc2Cl)NC(=O)CO3)cc1C	–	80%	–
Cc1ccc(NS(=O)(=O)c2cc3c(cc2NC(C)C)NC(=O)CC3)cc1C	–	123%	–
Cc1ccc(NS(=O)(=O)c2ccc3[nH]c(=O)[nH]c3c2)cc1C	–	inactive	–
Cc1ccc(NS(=O)(=O)c2ccc3c(c2)N(C)CCO3)cc1C	–	81%	–
CC(=O)Nc1ccc(S(=O)(=O)Nc2ccc(C)c(C)c2)cc1	–	< 40%	–
Cc1ccc(NS(=O)(=O)c2cc3c(cc2N[C@@H](C)CO)CCC(=O)N3)cc1Cl	–	54%	–
Cc1ccc(NS(=O)(=O)c2cc3c(cc2C)NC(=O)CO3)cc1C	–	111%	–
Cc1ccc(NS(=O)(=O)c2cc(N[C@@H](C)CO)cc3c2NC(=O)CC3)cc1C	–	–	Activity (Pyruvate kinase PKM [4]): inactive
CC(=O)N1CCc2cc(S(=O)(=O)Nc3ccc(C)c(C)c3)ccc21	–	96%	–
Cc1ccc(NS(=O)(=O)c2cc3c(cc2N[C@@H](C)CO)NC(=O)CC3)cc1Cl	–	96%	Papp A→B at 2 h [5]: 1.13 ×10⁻⁶ cm/s; Activity [6]: < 25%; EC50 (Pyruvate kinase PKM [4]): 60 nM; Ratio (Caco-2): 10.51; t1/2 (Liver): 22.9 min; t1/2 (Liver microsomes): 30.4 min; Papp B→A at 2 h [7]: 11.9 ×10⁻⁶ cm/s
Cc1ccc(NS(=O)(=O)c2cc3c(cc2N2CCCCC2)NC(=O)CC3)cc1C	–	47%	–
Cc1ccc(NS(=O)(=O)c2cc3c(cc2N[C@@H](C)CO)NC(=O)CC3)cc1C	–	116%	EC50 (Pyruvate kinase PKM [4]): 170 nM
Cc1ccc(NS(=O)(=O)c2ccc(N3CCCC3=O)cc2)cc1C	–	60%	–
Cc1ccc(NS(=O)(=O)c2cc3c(cc2N2CCC(N(C)C)C2)NC(=O)CC3)cc1C (racemic)	–	inactive	–
Cc1ccc(NS(=O)(=O)c2cc(Br)cc3c2NC(=O)CC3)cc1Cl	–	–	Activity (Pyruvate kinase PKM [4]): inactive
CC(=O)N1CCCc2cc(S(=O)(=O)Nc3ccc(C)c(C)c3)ccc21	–	76%	–
Cc1cc(NS(=O)(=O)c2cc3c(cc2N[C@@H](C)CO)NC(=O)CC3)ccc1F	–	95%	–
Cc1ccc(NS(=O)(=O)c2cccc(C(=O)O)c2)cc1C	–	inactive	–
Cc1ccc(NS(=O)(=O)c2cc(Br)cc3c2NC(=O)CC3)cc1C	–	–	Activity (Pyruvate kinase PKM [4]): inactive
Cc1ccc(NS(=O)(=O)c2cc3c(cc2N[C@H](C)CO)NC(=O)CC3)cc1C	–	108%	EC50 (Pyruvate kinase PKM [4]): 880 nM
C[C@@H](CO)Nc1cc2c(cc1S(=O)(=O)Nc1ccc(F)c(Cl)c1)CCC(=O)N2	–	92%	Papp A→B at 2 h [5]: 1.61 ×10⁻⁶ cm/s; Activity [6]: < 25%; Ratio (Caco-2): 10.91; t1/2 (Liver): 36.3 min; t1/2 (Liver microsomes): 78.8 min; Papp B→A at 2 h [7]: 17.5 ×10⁻⁶ cm/s

Structure (SMILES)	Emax (Pyruvate kinase PKM [1])	Emax (Pyruvate kinase PKM [2])	also measured
Cc1ccc(NS(=O)(=O)c2cc3c(cc2N(C)C)NC(=O)CC3)cc1C	–	129%	t1/2 (Liver): 21.7 min; t1/2 (Liver microsomes): 19.4 min
Cc1ccc(NS(=O)(=O)c2ccc3ccccc3c2)cc1C	–	69%	–
Cc1ccc(NS(=O)(=O)c2ccc3c(c2)CCC(=O)N3)cc1C	–	–	Papp A→B at 2 h [5]: 14.9 ×10⁻⁶ cm/s; Activity [6]: < 25%; EC50 (Pyruvate kinase PKM [4]): 790 nM; Ratio (Caco-2): 0.82; t1/2 (Liver): 17.3 min; t1/2 (Liver microsomes): 6 min; Papp B→A at 2 h [7]: 12.2 ×10⁻⁶ cm/s
Cc1ccc(NS(=O)(=O)c2ccc3c(c2)CC(=O)N3C)cc1C	–	119%	–
Cc1ccc(NS(=O)(=O)c2cc3c(cc2N(C)C)CCC(=O)N3)cc1C	–	106%	–
Cc1ccc(NS(=O)(=O)c2ccc3c(c2)NC(=O)CO3)cc1C	–	81%	–
Cc1ccc(NS(=O)(=O)c2cc(N[C@@H](C)CO)cc3c2NC(=O)CC3)cc1Cl	–	–	Activity (Pyruvate kinase PKM [4]): inactive
Cc1ccc(NS(=O)(=O)c2cc3c(cc2N2CCCC2)NC(=O)CC3)cc1C	–	123%	–
Cc1ccc(NS(=O)(=O)c2cc3c(cc2/C=C/c2ccccc2)NC(=O)CO3)cc1C	–	inactive	–
Cc1ccc(NS(=O)(=O)c2ccc(F)cc2)cc1C	–	inactive	–
Cc1ccc(NS(=O)(=O)c2cc3c(cc2NCCO)NC(=O)CC3)cc1C	–	132%	–
COc1cccc(Cn2ncc3c4sc([S+](C)[O-])cc4n(C)c3c2=O)c1 (stereo not given)	–	–	EC50 (Pyruvate kinase PKM [4]): 73 nM
Cc1ccc(NS(=O)(=O)c2ccc3c(c2)CCC(C)(C)O3)cc1C	–	62%	–
COc1ccc(S(=O)(=O)Nc2ccc(C)c(C)c2)cc1	–	53%	–
CC(=O)Nc1cccc(S(=O)(=O)Nc2ccc(C)c(C)c2)c1	–	58%	–
Cc1ccc(NS(=O)(=O)c2cc3c(cc2NCC(C)(C)O)NC(=O)CC3)cc1C	–	83%	–
Cc1ccc(NS(=O)(=O)c2cc3c(cc2-c2ccccc2)NC(=O)CO3)cc1C	–	inactive	–
Cc1ccc(NS(=O)(=O)c2ccc3c(ccn3C)c2)cc1C	–	47%	EC50 (Pyruvate kinase PKM [4]): 19900 nM
O=C1CCc2cc(S(=O)(=O)Nc3ccc(F)c(Cl)c3)c(F)cc2N1	–	88%	Papp A→B at 2 h [5]: 9.38 ×10⁻⁶ cm/s; Activity (Pyruvate kinase PKM [8]): inactive; Activity [6]: < 25%; EC50 (Pyruvate kinase PKM [4]): 90 nM; Ratio (Caco-2): 0.84; Activity (Pyruvate kinase PKM [9]): Active; t1/2 (Liver): 117.5 min; t1/2 (Liver microsomes): 277.2 min; Papp B→A at 2 h [7]: 7.91 ×10⁻⁶ cm/s
CNc1cc2c(cc1S(=O)(=O)Nc1ccc(C)c(C)c1)CCC(=O)N2	–	102%	t1/2 (Liver): 19.1 min; t1/2 (Liver microsomes): 19.7 min
Cc1ccc(NS(=O)(=O)c2ccc3c(c2)oc(=O)n3C)cc1C	–	95%	–
CCN(CC)c1cc2c(cc1S(=O)(=O)Nc1ccc(C)c(C)c1)CCC(=O)N2	–	106%	–
Cc1ccc(NS(=O)(=O)c2cccc(Cl)c2)cc1C	–	71%	–

Continued, in another order:

Emax (Pyruvate kinase PKM [1])	Emax (Pyruvate kinase PKM [2])	Structure (SMILES)	also measured
138%	–	Cc1ccc(NS(=O)(=O)c2ccc3c(c2)CCC(=O)N3)cc1F	–
inactive	–	O=C1CCc2cc(S(=O)(=O)Nc3cccc(-c4ccccc4)c3)ccc2N1	–
85%	–	COc1ccc(NS(=O)(=O)c2ccc3c(c2)CCC(=O)N3)cc1	–
104%	–	Cc1ccc(NS(=O)(=O)c2ccc3c(c2)CCC(=O)N3)cc1Cl	EC50 (Pyruvate kinase PKM [4]): 100 nM
121%	–	O=C1CCc2cc(S(=O)(=O)Nc3ccc4ccccc4c3)ccc2N1	–
–	92%	Cc1cc(NS(=O)(=O)c2cc3c(cc2F)NC(=O)CC3)ccc1F	–
–	57%	Cc1ccc(NS(=O)(=O)c2ccc3c(c2)CC(=O)N3)cc1C	–
101%	–	Cc1cccc(NS(=O)(=O)c2ccc3c(c2)CCC(=O)N3)c1	EC50 (Pyruvate kinase PKM [4]): 250 nM
–	51%	Cc1ccc(NS(=O)(=O)c2cc3c(cc2Br)CCC(=O)N3)cc1Cl	EC50 (Pyruvate kinase PKM [4]): 7430 nM
121%	–	Cc1cc(NS(=O)(=O)c2ccc3c(c2)CCC(=O)N3)ccc1Cl	–
–	92%	Cc1ccc(NS(=O)(=O)c2cc3c(cc2Cl)CCC(=O)N3)cc1C	–
104%	–	O=C1CCc2cc(S(=O)(=O)Nc3cccc(Cl)c3)ccc2N1	EC50 (Pyruvate kinase PKM [4]): 410 nM
inactive	–	O=C1CCc2cc(S(=O)(=O)Nc3ccncc3)ccc2N1	–
–	112%	Cc1ccc(NS(=O)(=O)c2cc3c(cc2F)NC(=O)CC3)cc1Cl	Papp A→B at 2 h [5]: 6.22 ×10⁻⁶ cm/s; Ratio (Caco-2): 1; t1/2 (Liver): 54.1 min; t1/2 (Liver microsomes): 22.9 min; Papp B→A at 2 h [7]: 6.24 ×10⁻⁶ cm/s
95%	–	O=C1CCc2cc(S(=O)(=O)Nc3ccc(Cl)c(Cl)c3)ccc2N1	–
–	88%	Cc1ccc(NS(=O)(=O)c2ccc3c(c2)CCCC(=O)N3)cc1C	–
–	109%	Cc1ccc(NS(=O)(=O)c2cc3c(cc2Cl)CCC(=O)N3)cc1Cl	–

Emax (Pyruvate kinase PKM [1])	Emax (Pyruvate kinase PKM [2])	Structure (SMILES)	also measured
84%	–	O=C1CCc2cc(S(=O)(=O)Nc3ccc(F)cc3)ccc2N1	–
inactive	–	O=C1CCc2cc(S(=O)(=O)Nc3cccnc3)ccc2N1	–
73%	–	O=C1CCc2cc(S(=O)(=O)Nc3ccc4c(c3)CCC4)ccc2N1	–
115%	–	COc1cccc(NS(=O)(=O)c2ccc3c(c2)CCC(=O)N3)c1	–
–	93%	Cc1cc(NS(=O)(=O)c2cc3c(cc2F)NC(=O)CC3)ccc1Cl	–
–	52%	Cc1ccc(NS(=O)(=O)c2cc3c(cc2Br)CCC(=O)N3)cc1C	EC50 (Pyruvate kinase PKM [4]): 6600 nM
95%	–	O=C1CCc2cc(S(=O)(=O)Nc3ccccc3F)ccc2N1	–
109%	–	O=C1CCc2cc(S(=O)(=O)Nc3cccc(C(F)(F)F)c3)ccc2N1	–
94%	–	Cc1ccccc1NS(=O)(=O)c1ccc2c(c1)CCC(=O)N2	–
123%	–	O=C1CCc2cc(S(=O)(=O)Nc3ccc(F)c(Cl)c3)ccc2N1	EC50 (Pyruvate kinase PKM [4]): 290 nM
101%	–	O=C1CCc2cc(S(=O)(=O)Nc3cccc(F)c3)ccc2N1	EC50 (Pyruvate kinase PKM [4]): 790 nM
100%	–	O=C1CCc2cc(S(=O)(=O)Nc3ccc4c(c3)OCCO4)ccc2N1	–
106%	–	O=C1CCc2cc(S(=O)(=O)Nc3ccc(Cl)cc3)ccc2N1	–
inactive	–	O=C1CCc2cc(S(=O)(=O)Nc3ccc4ncccc4c3)ccc2N1	–
128%	–	Cc1cc(NS(=O)(=O)c2ccc3c(c2)CCC(=O)N3)ccc1F	–
102%	–	Cc1ccc(NS(=O)(=O)c2ccc3c(c2)CCC(=O)N3)cc1	–
